In ChEMBL document CHEMBL6182834, “Dual EGFR and telomerase inhibitory potential of new triazole tethered Schiff bases endowed with apoptosis: design, synthesis, and biological assessments” (RSC Med Chem, 2025) one finds inhibition, inhibition of growth and IC50 data, which are given here for seven molecules.

As usually defined, the IC50 is the concentration that inhibits the measured activity by half.

Data set [1] is described as follows: Cytotoxicity against HSF cells assessed as growth inhibition at 100 ug/mL incubated for 48 hrs by SRB assay relative to control. Type of data set: toxicity, cell-based. The settings on record: human, at 100 µg/mL, read-out: GI. Put shortly: (§1)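 SRB assay: cells seeded at 3×10^3/well, allowed 24 h to attach, then exposed to 100 µg/mL for 48 h, three wells per concentration, DMSO 1% v/v vehicle control. Cells fixed with 20% trichloroacetic acid and stained with 0.4% SRB, then OD read at 570 nm. Survival fraction taken as treated OD/control OD.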
For orientation: The SRB assay estimates cell density from bound dye.

Data set [2] can be described thus: Antiproliferative activity against human HNO 97 cell line assessed as growth inhibition at 100 ug/mL incubated for 48 hrs by SRB assay relative to control. It is filed as functional. The settings on record: read-out: GI. An outline of the steps:
as §1

Data set [3] is described as follows: Cytotoxicity against human HNO 97 cell line assessed as inhibition of cell growth incubated for 48 hrs by SRB assay. It is filed as functional, cell-based. The settings on record: HNO 97, 48 h. An outline of the steps:
(§2)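 Cells plated at 3×10^3/well and left 24 h to attach. Treated at 12.5, 25, 50 and 62.5 µg/mL for 48 h, three wells per concentration, with DMSO (1% v/v) vehicle control. Fixed with 20% TCA, stained with 0.4% SRB, OD read at 570 nm. Survival fraction = treated OD/control OD. IC50 from sigmoidal dose-response curve fitting.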

The next data set deals with MDA-MB-468. The data set can be described thus: Antiproliferative activity against human MDA-MB-468 cells assessed as growth inhibition at 100 ug/mL incubated for 48 hrs by SRB assay relative to control. Type of data set: functional. The settings on record: read-out: GI. Put shortly:
as §1

A further data set deals with Caco-2. The data set can be described thus: Antiproliferative activity against human Caco-2 cells assessed as growth inhibition at 100 ug/mL incubated for 48 hrs by SRB assay relative to control. Type of data set: functional. The settings on record: read-out: GI. Put shortly:
as §1

The next data set concerns Huh-7. The data set can be described thus: Antiproliferative activity against human Huh-7 cells assessed as growth inhibition at 100 ug/mL incubated for 48 hrs by SRB assay relative to control. The settings on record: read-out: GI. Type of data set: functional. Put shortly: as §1
The test system of a further data set is MG-63. The data set can be described thus: Antiproliferative activity against human MG-63 cells assessed as growth inhibition at 100 ug/mL incubated for 48 hrs by SRB assay relative to control. The settings on record: read-out: GI. Type of data set: functional. Put shortly: as §1
Data set [4] relates to HCT-116. Description: Antiproliferative activity against human HCT-116 cells assessed as growth inhibition at 100 ug/mL incubated for 48 hrs by SRB assay relative to control. Type of data set: functional. The settings on record: read-out: GI. Put shortly:
as §1

A short description of data set [5]: Cytotoxicity against human oral epithelial cells (OEC) assessed as growth inhibition at 100 ug/mL incubated for 48 hrs by SRB assay relative to control. Type of data set: toxicity, cell-based, Oral epithelial cell. The settings on record: at 100 µg/mL, read-out: GI. Put shortly: as §1
Data set [6] relates to A-375. The data set can be described thus: Antiproliferative activity against human A-375 cells assessed as growth inhibition at 100 ug/mL incubated for 48 hrs by SRB assay relative to control. It is filed as functional. The settings on record: read-out: GI. Put shortly: as §1
Data set [7] relates to HCT-116. Description: Cytotoxicity against human HCT-116 cells assessed as inhibition of cell growth incubated for 48 hrs by SRB assay. Type of data set: functional, cell-based. The settings on record: HCT-116, 48 h. Put shortly:
as §2

Data set [8] deals with A-375. Description: Cytotoxicity against human A-375 cells assessed as inhibition of cell growth incubated for 48 hrs by SRB assay. Type of data set: functional, cell-based. The settings on record: A-375, 48 h. Put shortly:
as §2

For data set [9], the system named is HepG2. The data set can be described thus: Antiproliferative activity against human HepG2 cells assessed as growth inhibition at 100 ug/mL incubated for 48 hrs by SRB assay relative to control. Type of data set: functional. The settings on record: read-out: GI. Put shortly: as §1
In another data set the test system is FaDu. Description: Antiproliferative activity against human FaDu cells assessed as growth inhibition at 100 ug/mL incubated for 48 hrs by SRB assay relative to control. It is filed as functional. The settings on record: read-out: GI. Put shortly:
as §1

Data set [10] concerns HepG2. Description: Cytotoxicity against human HepG2 cells assessed as inhibition of cell growth incubated for 48 hrs by SRB assay. Type of data set: functional, cell-based. The settings on record: HepG2, 48 h. An outline of the steps: as §2
The next data set relates to HeLa. Description: Antiproliferative activity against human HeLa cells assessed as growth inhibition at 100 ug/mL incubated for 48 hrs by SRB assay relative to control. Type of data set: functional. The settings on record: read-out: GI. An outline of the steps: as §1
The next data set relates to MCF7. Description: Antiproliferative activity against human MCF7 cells assessed as growth inhibition at 100 ug/mL incubated for 48 hrs by SRB assay relative to control. It is filed as functional. The settings on record: read-out: GI. Put shortly:
as §1

SMILES strings stand for the structures.

For `COc1cc(/C=N/NC(=O)c2nnn(-c3ccc(F)cc3)c2C)cc(OC)c1OC`, the inhibition at 48 h, 100 ug/mL is 38% in [1] and 32% in data set [5]. Besides, the inhibition of growth at 100 µg/mL was found to be 79% in [2]; 72% in the data set with MDA-MB-468; 58% in the data set with Caco-2; 75% with Huh-7; 63% in the data set on MG-63; 73% in the data set with HCT-116 [4]. Also, the inhibition of growth at 100 µg/mL in the data set on A-375 [6] was 85%; in the data set on HepG2 [9], 79%; in the data set on FaDu it was 72%; in the data set on HeLa, 56%; in the data set on MCF7, 68%. Also, the IC50 in data set [3] came out at 15.7 µM; in the data set with HCT-116 [7], 18.8 µM; in the data set with A-375 [8] it was 13.2 µM; with HepG2 [10], 35.7 µM.
As to `COc1cccc2c1C(=O)c1c(O)c3c(c(O)c1C2=O)C[C@@](O)(C(=O)CO)C[C@@H]3O[C@H]1C[C@H](N)[C@H](O)[C@H](C)O1` [DOXORUBICIN], the values for the inhibition at 48 h, 100 ug/mL in data set [1] and in data set [5] were 42% and 41%, respectively. Also, the inhibition of growth at 100 µg/mL was 59% in data set [2]; 73% in the data set with MDA-MB-468; 71% with Caco-2; 63% in the data set with Huh-7; 51% with MG-63; 76% with HCT-116 [4]. For the same molecule, the inhibition of growth at 100 µg/mL in the data set on A-375 [6] came out at 52%; in the data set on HepG2 [9], 72%; in the data set with FaDu, 61%; in the data set on HeLa, 76%; in the data set on MCF7 it was 69%. For the same molecule, the concentration for half-maximal inhibition (IC50) in data set [3] is 9.01 µM; in the data set with HCT-116 [7], 10.5 µM; in the data set on A-375 [8], 14.5 µM; with HepG2 [10] it was 11 µM.
With `COc1cccc(/C=N/NC(=O)c2nnn(-c3ccc([N+](=O)[O-])cc3)c2C)c1OC`, the inhibition at 48 h, 100 ug/mL was determined as 19% in data set [1] and 36% in data set [5]. The inhibition of growth at 100 µg/mL in [2] was 54%; with MDA-MB-468, 56%; in the data set on Caco-2 it was 32%; with Huh-7, 56%; in the data set on MG-63, 44%; in the data set with HCT-116 [4] it was 56%. For the same molecule, the inhibition of growth at 100 µg/mL in the data set on A-375 [6] turned out to be 75%; with HepG2 [9] it was 56%; with FaDu it was 56%; in the data set with HeLa, 52%; in the data set on MCF7 it was 63%.
In the case of `COc1ccc(/C=N/NC(=O)c2nnn(-c3ccc(F)cc3)c2C)cc1OC`, the inhibition at 48 h, 100 ug/mL came out at 21% in data set [1] and 33% in [5]. Besides, the inhibition of growth at 100 µg/mL worked out at 84% in data set [2]; 65% in the data set with MDA-MB-468; 49% in the data set on Caco-2; 65% with Huh-7; 84% in the data set on MG-63; 81% in the data set on HCT-116 [4]. Further, the inhibition of growth at 100 µg/mL in the data set on A-375 [6] is 82%; in the data set with HepG2 [9], 81%; with FaDu it was 89%; in the data set with HeLa, 78%; in the data set with MCF7, 87%.
Consider `COc1cccc(/C=N/NC(=O)c2nnn(-c3ccc(Br)cc3)c2C)c1OC`, for which the inhibition at 48 h, 100 ug/mL in data set [1] was 35%; in data set [5], 19%. Further, the inhibition of growth at 100 µg/mL in data set [2] stood at 77%; in the data set on MDA-MB-468, 63%; with Caco-2, 47%; in the data set on Huh-7, 70%; in the data set on MG-63, 63%; with HCT-116 [4] it was 69%. Moreover, the inhibition of growth at 100 µg/mL turned out to be 73% in the data set on A-375 [6]; 69% with HepG2 [9]; 79% in the data set on FaDu; 68% in the data set on HeLa; 60% with MCF7.
As to `COc1cc(/C=N/NC(=O)c2nnn(-c3ccc(Cl)cc3)c2C)cc(OC)c1OC`, the inhibition at 48 h, 100 ug/mL in data set [1] stood at 34%; in data set [5], 25%. Also, the inhibition of growth at 100 µg/mL was found to be 74% in data set [2]; 59% with MDA-MB-468; 53% with Caco-2; 78% in the data set with Huh-7; 38% with MG-63; 64% in the data set with HCT-116 [4]. For the same molecule, the inhibition of growth at 100 µg/mL in the data set on A-375 [6] came out at 63%; in the data set with HepG2 [9], 43%; with FaDu it was 69%; with HeLa, 42%; with MCF7, 50%.
With `Cc1c(C(=O)N/N=C/c2ccccc2)nnn1-c1ccc(Br)cc1`, the inhibition at 48 h, 100 ug/mL came to 4% in data set [1] and 23% in data set [5]. Moreover, the inhibition of growth at 100 µg/mL amounted to 89% in [2]; 65% in the data set with MDA-MB-468; 37% in the data set with Caco-2; 67% in the data set with Huh-7; 75% in the data set on MG-63; 87% with HCT-116 [4]. The inhibition of growth at 100 µg/mL in the data set with A-375 [6] was determined as 72%; in the data set on HepG2 [9], 72%; in the data set on FaDu, 83%; in the data set with HeLa it was 79%; with MCF7, 87%. Also, the IC50 in the data set with HCT-116 [7] turned out to be 16.9 µM.
